Assay results collected from several papers.
Action: inhibitor
CHEK2: Serine/threonine-protein kinase Chk2 (CHEK2, Homo sapiens, UniProt O96017)

| SMILES | target | assay | test system | setting | inhibition [%] |
| --- | --- | --- | --- | --- | --- |
| CN(C)C1CCN(CC#Cc2nn(C3CCCC3)c3nc(NCc4ccccc4)ncc23)C1 (centres unmarked) | CHEK2 | enzyme activity, FRET | – | 10 µM | 17 |
| COc1cc2ncnc(Nc3ccc(Oc4ccccc4)c(C)c3C)c2cc1OC | CHEK2 | enzyme activity | – | 1 µM | 36 |
| CNC(=O)c1cc(Oc2ccc(NC(=O)Nc3ccc(Cl)c(C(F)(F)F)c3)cc2)ccn1 | CHEK2 | enzyme activity | – | 0.3 µM | -5 |
| CCCS(=O)(=O)Nc1ccc(F)c(C(=O)c2c[nH]c3ncc(-c4ccc(Cl)cc4)cc23)c1F | CHEK2 | enzyme activity | – | 1 µM | < 10 |
| CCN1CCN(Cc2ccc(NC(=O)c3ccc(C)c(Oc4ccnc5[nH]ccc45)c3)cc2C(F)(F)F)CC1 | CHEK2 | target engagement in cells, chemoproteomics | A-375 | 0.5 µM | -16.3 |
| CNc1cccc2cc(C(=O)Nc3ccc(C(=O)O)cc3)c(=O)[nH]c12 | CHEK2 | enzyme activity | – | 10 µM | 15 |
| CN(c1ncccc1CNc1nc(Nc2ccc3c(c2)CC(=O)N3)ncc1C(F)(F)F)S(C)(=O)=O | CHEK2 | enzyme activity | – | 1 µM | 33.1 |
| CN1CC(Oc2cnc(C#N)cc2-c2ccn3nc(NC(=O)C4CC4)cc3c2)C1 | CHEK2 | enzyme activity | – | 1 µM | 0 |
| CCOc1cc(-c2nncn2C)ccc1Nc1ncc2cc(C)nc(NCC(C)(C)C)c2n1 | CHEK2 | enzyme activity, FRET | – | 1 µM | < 15 |
| Cc1ncc([N+](=O)[O-])n1C(=NO)c1ccccc1C(F)(F)F | CHEK2 | enzyme activity | – | 10 µM | 17.1 |
| CSc1nc(C)c(-c2ccnc(Nc3ccc(N4CCOCC4)cc3)c2)[nH]1 | CHEK2 | enzyme activity | – | 10 µM | -5.4 |
| Cc1ccc(Nc2nccc(N(C)c3ccc4c(C)n(C)nc4c3)n2)cc1S(N)(=O)=O | Serine/threonine-protein kinase Chk2 (CHEK2, Homo sapiens, UniProt O96017, I157T) | enzyme activity | – | 10 µM | 30 |
| CNc1cc(Oc2cc(C(=O)Nc3cc(N4CCN(C)CC4)cc(C(F)(F)F)c3)ccc2C)ncn1 | CHEK2 | target engagement in cells, chemoproteomics | Huh-7 | 1 µM | -100 |
| COc1cc2ncnc(Nc3ccc(Oc4ccccc4)cc3C)c2cc1OC | CHEK2 | enzyme activity | – | 1 µM | 83 |
